Laboratory results reported in PubChem BioAssay AID449754 (Broad Institute, 2010).
Results filed as inconclusive are left out. Active and inactive are the calls of the source.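 The calls were made as follows: active = compounds whose fitted caspase activation AC50 is no more than tenfold above the top tested dose; inconclusive = flat fit with 30 to 70% activity, or a failed fit; inactive = the rest.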

Test system: MEF Bax/Bak KO A1-BIM, caspase-Glo luminescence, 3 h
Assay: caspase signal in Bax-Bak null A1-BIM cells – cell-based, Bax-Bak knockout MEF, A1-2A-BIM, luminescence, counter-screen for A1 inhibitor project, dose response (AID 449754);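 also: counterscreen where caspase activation signals off-target toxicity not A1 inhibition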
In short: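 Material: Bax/Bak-knockout mouse embryonic fibroblasts expressing A1-2A-BIM; Quantity: 2500 cells per well, seeded one day before compound; Buffer or medium: RPMI-1640 growth medium with 10% FBS; Doses: 100 nL pinned compound per well; Times: 3 h compound at 37 °C, 1 h detection at RT; Signal: CaspaseGlo luminescence; Evaluation: caspase activity from luminescent signal.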

Row | Structure (SMILES) | AC50
1 | CC(=O)[C@]1(O)Cc2c(O)c3c(c(O)c2[C@@H](O[C@H]2C[C@H](N)[C@H](O)[C@H](C)O2)C1)C(=O)c1ccccc1C3=O | > 35 µM (inactive)
2 | COc1ccc(-c2c(C#N)c(N)nc(Sc3ccc(Cl)cc3)c2C#N)cc1 | > 35 µM (inactive)
3 | O=C1/C(=C/c2ccc(N3CCOCC3)o2)SC(=Nc2ccccc2)N1CCc1c[nH]c2ccccc12 | 6.82 µM
4 | c1ccc(-c2sc3ccccc3c2-c2ccc(OCCN3CCCC3)cc2)cc1 | 33 µM
5 | Cc1cccc(C)c1NC(=O)C(Cl)C(=O)c1ccccc1 (configuration not stated) | > 35 µM (inactive)
6 | Cc1ccc(NC(=O)CSc2nc3nc(C)c(Br)cc3[nH]2)cc1F | > 35 µM (inactive)
7 | Cc1ccc2c(c1)C(=O)C(=O)N2Cc1ccc(Br)cc1 | > 35 µM (inactive)
8 | Cc1occc1-c1nnc(SCC(=O)NCCc2ccccc2)n1Cc1ccccc1 | > 35 µM (inactive)
9 | COc1ccccc1-c1cn[nH]c1-c1ccc(OCc2ccccc2)cc1O | > 35 µM (inactive)
10 | COc1cccc(C(=O)C(C#N)=C(SC)SC)c1 | > 35 µM (inactive)
11 | C=C1CCc2c([nH]c3ccc(OCC(C)C)cc23)C1=O | 16.6 µM
12 | NC(=S)c1cn(C2OC(CO)C(O)C2O)c2ncnc(N)c12 (configuration not stated) | > 35 µM (inactive)
13 | Cc1ccc(S(=O)(=O)N(C)Cc2ccc(C(=O)N/N=C/c3ccc(OC(F)F)cc3)cc2)cc1 | > 35 µM (inactive)
14 | N#C/C(=C\c1ccc(OCc2ccccc2)cc1)C(=O)Nc1nc2c(s1)CCN(Cc1ccccc1)C2 | > 35 µM (inactive)
15 | O=C(CCl)N=c1sccn1Cc1ccccc1Cl | > 35 µM (inactive)
16 | CC1(C)C[C@H](O)[C@]2(CO)[C@H](O)C[C@]3(C)C(=CCC4[C@@]5(C)CC[C@H](O)C(C)(C)C5CC[C@]43C)[C@@H]2C1 (some centres not stated) | > 35 µM (inactive)
17 | Cc1[nH]nc2nc(SCC(=O)NCCC3=CCCCC3)n(-c3ccc(Br)cc3)c(=N)c12 | 18.6 µM
18 | CC1CCN(Cc2c(C(=O)N/N=C/c3ccc(C(C)(C)C)cc3)nnn2-c2nonc2N)CC1 | > 35 µM (inactive)
19 | COc1ccccc1CCNC(C)CCc1ccc(O)cc1 (configuration not stated) | > 35 µM (inactive)
20 | COc1cc(NC(=O)c2cccs2)ccc1NC(=O)c1cc2ccccc2o1 | > 35 µM (inactive)
21 | Cc1cc(NC(=O)/C(C#N)=C/c2ccc(-c3ccc(SC(F)F)cc3)o2)n(-c2ccccc2)n1 | > 35 µM (inactive)
22 | CCc1cc2c(=O)c(-c3cnn(-c4ccccc4)c3)c(C)oc2cc1OCC(=O)Nc1cccc(C)c1 | > 35 µM (inactive)
23 | C=CC(=O)Nc1ccc(CN2C(=O)N(c3c(Cl)c(OC)cc(OC)c3Cl)Cc3cnc(NCCCCN(CC)CC)nc32)cc1 | > 35 µM (inactive)
24 | COc1cc(CN2CCN(c3cc(C)ccc3C)CC2)ccc1O | > 35 µM (inactive)
25 | CC(C)(C)c1ccc2c(c1)OC(C(=O)N/N=C\c1ccc[nH]1)CO2 (configuration not stated) | > 35 µM (inactive)
26 | O=C(Nc1ccc2oc(-c3ccccc3F)nc2c1)c1ccccc1F | > 35 µM (inactive)

Row | Structure (SMILES) | AC50
27 | COc1ccc(OC)c2sc(N(CCCN(C)C)C(=O)c3ccc(S(=O)(=O)N4CCc5ccccc5C4)cc3)nc12 | > 35 µM (inactive)
28 | COc1ccc2c(c1)CCc1c(C(=O)Nc3cc(C)n(Cc4ccc(Cl)cc4)n3)noc1-2 | 7.59 µM
29 | COc1cc(NC(=O)c2ccccc2)c(OC)cc1NC(=O)Cc1ccc(Br)cc1 | > 35 µM (inactive)
30 | CCCCN1C(=O)/C(=C2/Sc3ccccc3N2C)S/C1=N\c1ncn[nH]1 | > 35 µM (inactive)
31 | COC(=O)Cc1csc(/N=C/c2c(O)n(-c3cccc(C(F)(F)F)c3)c(=O)c3ccccc23)n1 | 28 µM
32 | COCc1cc(C)nc(SCC(=O)Nc2nc(C)cs2)c1C#N | > 35 µM (inactive)
33 | C#CC(=O)N(c1cc(OC)ccc1OC)C(C(=O)NC1CCCC1)c1cccs1 (configuration not stated) | > 35 µM (inactive)
34 | CN(C)C/C=C(\c1ccc(Br)cc1)c1cccnc1 | > 35 µM (inactive)
35 | Cc1ccc(C#N)c(SCC(=O)Nc2nccs2)n1 | > 35 µM (inactive)
36 | Cc1cccc(NC(=O)/C(C#N)=C/c2cn(CC(=O)NCc3ccco3)c3ccccc23)c1 | > 35 µM (inactive)
37 | CC1=NNC(=O)/C1=C\c1cn(-c2ccccc2)nc1-c1cccs1 | 7.61 µM
38 | Cc1ccc(S(=O)(=O)c2nnn3c2nc(Nc2cccc(C)c2)c2ccccc23)cc1 | > 35 µM (inactive)
39 | CCc1nnc(NC(=O)c2nc(S(=O)(=O)Cc3ccccc3)ncc2Cl)s1 | > 35 µM (inactive)
40 | COc1ccc(OC)c(NC(=O)c2cc(-c3cc(C)ccc3O)n[nH]2)c1 | > 35 µM (inactive)
41 | COc1ccc(-c2nc(NC(=O)c3n[nH]c(=O)c4ccccc34)sc2C)cc1 | > 35 µM (inactive)
42 | CCc1ccc(NC(=O)c2nc(S(=O)(=O)Cc3ccccc3)ncc2Cl)cc1 | > 35 µM (inactive)
43 | O=C(NC[C@H]1CCCO1)c1cccc2c1C(=O)c1ccc(-c3ccc(F)cc3OCc3ccccc3)cc1S2(=O)=O | > 35 µM (inactive)
44 | CCN(C(=O)CCN1C(=O)c2ccccc2S1(=O)=O)c1ccccc1 | > 35 µM (inactive)
45 | Cc1cccc(NC(=O)CSc2nc(C)c(CC(=O)c3ccc(Br)cc3)c(C)c2C#N)c1C | > 35 µM (inactive)
46 | COc1ccc(NC(=O)c2cccc3c2C(=O)c2ccc(-c4ccc(F)cc4OCc4ccccc4)cc2S3(=O)=O)cc1 | > 35 µM (inactive)
47 | CC(C)(C)C1C/C(=C/c2ccccn2)C(=O)/C(=C/c2ccccn2)C1 (configuration not stated) | 8.26 µM
48 | Nc1nc(F)nc2c1ncn2[C@@H]1O[C@H](CO)[C@@H](O)[C@H]1O | > 35 µM (inactive)
49 | O=C(Nc1ccc2oc(-c3cccc(F)c3)nc2c1)c1ccccc1F | > 35 µM (inactive)
50 | Cc1cc(NC(=O)CSc2nc3cc(Cl)ccc3c(=O)n2Cc2ccco2)no1 | > 35 µM (inactive)
51 | COc1cc(/C=C(/C#N)c2nc3ccccc3[nH]2)ccc1OCC(=O)Nc1ccccc1C | 7.39 µM
52 | Cc1cc(=O)[nH]c(SCC(=O)Nc2ccc(Br)cc2)c1C#N | > 35 µM (inactive)

Row | Structure (SMILES) | AC50
53 | Oc1[nH]c2ccc(Br)cc2c1N=NC(=S)Nc1ccc(F)cc1 | > 35 µM (inactive)
54 | CN(C)CCCN(C(=O)c1ccc(S(=O)(=O)N2CCc3ccccc3C2)cc1)c1nc2ccc(F)cc2s1 | > 35 µM (inactive)
55 | CCOc1ccc(NCc2cccn2-c2nnc(N3CCC(C(=O)NCCCN4CC(C)CC(C)C4)CC3)s2)cc1 (configuration not stated) | > 35 µM (inactive)
56 | CC(=O)OC(C)(C)/C=C/C(=O)[C@](C)(O)C1[C@H](O)C[C@@]2(C)C3CC=C4C(C[C@H](O)C(=O)C4(C)C)[C@]3(C)C(=O)C[C@]12C (some centres not stated) | > 35 µM (inactive)
57 | O=C(Nc1ccc(-c2nc3cc(NC(=O)c4cccs4)ccc3o2)cc1)c1cccs1 | > 35 µM (inactive)
58 | CC1=CC(=O)C(C(C)C)=C/C1=N/OS(=O)(=O)c1ccccc1 | 7.41 µM
59 | Cc1ccc(-c2nc(NC(=O)c3nn(C)cc3[N+](=O)[O-])sc2C)cc1 | 6.29 µM
60 | COc1ccc(-c2ccc3c(c2)S(=O)(=O)c2cccc(C(=O)NCCOc4ccccc4)c2C3=O)cc1OC | > 35 µM (inactive)
61 | CC(C)(C)C1CCc2onc(C(=O)Nc3cccc(O)c3)c2C1 (configuration not stated) | > 35 µM (inactive)
62 | CCOC(=O)c1sc(NC(=O)CSc2nc(C)cc(C)c2C#N)c(C#N)c1C | > 35 µM (inactive)
63 | COc1cc2cnc(-c3ccccc3)c(-c3cccc(C(F)(F)F)c3)c2cc1OC | > 35 µM (inactive)
64 | CCCc1ccc(OCc2ccc(C(=O)N/N=C/c3cccc([N+](=O)[O-])c3)o2)c(OC)c1 | 26.3 µM
65 | O=C(NCc1ccccc1Cl)c1cccc2c1C(=O)c1ccc(-c3ccc(OC(F)(F)F)cc3)cc1S2(=O)=O | > 35 µM (inactive)
66 | Cc1cccc(CS(=O)(=O)c2ncc(Cl)c(C(=O)Nc3nnc(C(C)C)s3)n2)c1 | > 35 µM (inactive)
67 | O=C(Nc1ccc([N+](=O)[O-])cc1)c1nc[nH]c1C(=O)NC1CCCCC1 | > 35 µM (inactive)
68 | O=C(N=Nc1c(O)[nH]c2ccc([N+](=O)[O-])cc12)c1cc(-c2ccccc2Cl)nc2ccccc12 | > 35 µM (inactive)
69 | COc1ccc(C[C@H]2NC[C@H](O)[C@H]2OC(C)=O)cc1 | > 35 µM (inactive)
70 | O=C(Nc1ccc(Cl)cc1Cl)c1cccc(N2C(=O)C=CC2=O)c1 | > 35 µM (inactive)
71 | O=C(c1ccc(COc2ccc3ccccc3c2)o1)N1N=C(C(F)F)CC1(O)C(F)F (configuration not stated) | > 35 µM (inactive)
72 | Cc1ccc(C)c(NC(=S)NC(NC(=O)Cc2cccc3ccccc23)C(Cl)(Cl)Cl)c1 (configuration not stated) | 24.1 µM
73 | Cc1cc(C(=O)CCl)c(C)n1CCc1ccc(Cl)cc1 | > 35 µM (inactive)
74 | CCn1c(SCC(=O)c2ccccc2)nnc1-c1cc2cc(Br)ccc2o1 | > 35 µM (inactive)
75 | CN1C2CCC1/C(=C/c1ccccn1)C(=O)/C2=C\c1ccccn1 | > 35 µM (inactive)
76 | CC(C)(C)c1ccc(C(=O)Nc2ccc(O)c3c(=O)cc(-c4cccc(Cl)c4)oc23)cc1 | > 35 µM (inactive)
77 | CCOc1ccc(OCC(=O)N(CCC2=CCCCC2)c2c(N)n(Cc3ccccc3)c(=O)[nH]c2=O)cc1 | 18.8 µM
